High-throughput results from PubChem BioAssay.
TRPC4 act = TRPC4 (mouse) channel activation; HEK293 TRPC4beta/mu-opioid, Fluo4 calcium fluorescence; hits give high values; B-score at 10 µM; actives 0.49% (n = 310,000); AID 2237;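 active = B-score above 5 SD of library B-scores, and initial fluorescence ratio not above library mean plus 5 SD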;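 note: positive B-score marks a calcium rise read as TRPC4 activation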
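Assay system: HEK293 stable line with TRPC4beta plus mu-opioid receptor; schedule: 45 min room-temperature Fluo4 loading, 110 s read; technique: kinetic Fluo4 calcium fluorescence; evaluation: integrated baseline-normalised fluorescence ratio, converted to per-well B score; controls: buffer (low) and maximal DAMGO (high)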
TRPC4 PAM = allosteric potentiators of mouse TRPC4 channel; B-score at 10 µM; HEK293 TRPC4beta/mu-opioid, DAMGO EC20, Fluo-4 Ca2+ flux; hits give high values; actives 0.42% (n = 310,000); AID 2227; Q9QUQ5;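 active = B-score of calcium response area above 5 SD of library B-scores, with initial fluorescence ratio within 5 SD of library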;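 note: B-score of integrated fluorescence ratio over time as area under calcium response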
TRPC4 inh = TRPC4 (mouse) channel inhibition. actives 0.39% (n = 300,000). B-score at 10 µM. Q9QUQ5. AID 2247. HEK293 TRPC4beta/mu-opioid, DAMGO-evoked Fluo4 calcium flux; hits give low values;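 active = B-score over 3 SD under the library average, no early fluorescence shift, positive overall ratio signal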
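material = TRPC4beta/mu-opioid receptor HEK293 cell line | probe or stimulus = sequential submaximal and maximal DAMGO stimulation | compound dosing = one concentration per compound | measured by = Fluo4 Ca2+ flux fluorescence | evaluation = integrated fluorescence ratio relative to baseline, converted to per-well B score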
TRPC6 act = mouse TRPC6 channel activation; HEK293-TRPC6 membrane potential dye fluorescence; hits give high values; Q61143; actives 0.13% (n = 310,000); B-score at 10 µM;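 active = B-score of the integrated fluorescence ratio above library mean plus 3 SD, and starting fluorescence ratio within library mean plus 5 SD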;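 note: higher score means more depolarization so channel activation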
Target sequence (Q61143 whole entry, looked up): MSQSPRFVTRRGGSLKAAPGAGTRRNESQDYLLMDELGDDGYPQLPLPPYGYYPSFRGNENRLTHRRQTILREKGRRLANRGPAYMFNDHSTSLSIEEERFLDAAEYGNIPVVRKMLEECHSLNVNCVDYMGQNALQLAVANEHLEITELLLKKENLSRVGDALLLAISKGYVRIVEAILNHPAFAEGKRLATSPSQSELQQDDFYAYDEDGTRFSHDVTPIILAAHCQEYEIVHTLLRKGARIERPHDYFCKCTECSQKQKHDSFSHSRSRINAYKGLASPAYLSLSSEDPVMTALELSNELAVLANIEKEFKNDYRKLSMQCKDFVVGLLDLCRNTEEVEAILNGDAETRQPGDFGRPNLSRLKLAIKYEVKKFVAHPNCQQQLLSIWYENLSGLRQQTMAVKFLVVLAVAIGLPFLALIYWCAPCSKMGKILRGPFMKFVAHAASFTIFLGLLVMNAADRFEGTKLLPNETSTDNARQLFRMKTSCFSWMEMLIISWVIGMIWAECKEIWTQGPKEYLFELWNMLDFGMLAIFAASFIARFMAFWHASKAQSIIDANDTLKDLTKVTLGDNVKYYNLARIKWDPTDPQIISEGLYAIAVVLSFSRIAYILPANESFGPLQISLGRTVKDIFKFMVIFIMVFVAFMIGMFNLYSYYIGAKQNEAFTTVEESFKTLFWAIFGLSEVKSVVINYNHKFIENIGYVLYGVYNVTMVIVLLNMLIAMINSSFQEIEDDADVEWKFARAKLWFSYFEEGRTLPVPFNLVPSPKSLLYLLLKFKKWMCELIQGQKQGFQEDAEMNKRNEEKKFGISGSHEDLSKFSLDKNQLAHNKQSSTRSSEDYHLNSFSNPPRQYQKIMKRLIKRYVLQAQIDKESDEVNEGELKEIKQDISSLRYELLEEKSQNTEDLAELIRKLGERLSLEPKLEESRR
TRPC6 inh = inhibitors of mouse TRPC6 channel; Q61143; actives 1.1% (n = 310,000); B-score at 10 µM; HEK293-TRPC6, membrane potential dye, ACh-evoked depolarization; hits give low values;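 active = B-score under library mean minus 3 SD, initial fluorescence not abnormally high, positive integrated signal ratio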;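 note: B-score derived from integrated fluorescence ratio over the kinetic read; more negative B-score means stronger inhibition of depolarization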
An asterisk follows results filed as active. Rows were chosen to be rich in hits. Some 2.3% of all compounds tested hit in one or more screens of this group.

How did CC1Cc2cc(/C(O)=C3/C(=O)C(=O)N(CCCn4ccnc4)C3c3ccc(Br)cc3)ccc2O1 (configuration not stated) do in these assays?
TRPC4 act: inactive; TRPC4 PAM: inactive; TRPC4 inh: inactive; TRPC6 act: inactive; TRPC6 inh: inactive

Results for Nc1[nH][nH]c(=O)c1N=Nc1cccc(Cl)c1 ?
TRPC4 act: inactive; TRPC4 PAM: 10*; TRPC4 inh: inactive; TRPC6 act: inactive; TRPC6 inh: inactive

What do the screens show for `Cc1c(CN2CCC(n3nccc3NC(=O)C3CC3)CC2)[nH]c2ccccc12`?
TRPC4 act: 64*; TRPC4 PAM: inactive; TRPC4 inh: inactive; TRPC6 act: inactive; TRPC6 inh: inactive

How did CCN1C(=O)C(=O)N(CC(=O)c2[nH]c(C)c(C(C)=O)c2C)C1=O do in these assays?
TRPC4 act: inactive; TRPC4 PAM: inactive; TRPC4 inh: inactive; TRPC6 act: inactive; TRPC6 inh: inactive

What do the screens show for `COc1ccc2cc([C@H](C)C(=O)N(C)Cc3ccccc3N3CCCC3)ccc2c1`?
TRPC4 act: inactive; TRPC4 PAM: inactive; TRPC4 inh: inactive; TRPC6 act: inactive; TRPC6 inh: inactive

Results for CCN1CCN(c2ccc(S(=O)(=O)N3CCCCC3)cc2NC(=O)c2ccccc2)CC1 ?
TRPC4 act: inactive; TRPC4 PAM: inactive; TRPC4 inh: inactive; TRPC6 act: inactive; TRPC6 inh: inactive

How did Cc1nn(CCCC(=O)NCCc2ccc(Cl)cc2)c(=O)c2nn(-c3ccccc3)c(C)c12 do in these assays?
TRPC4 act: inactive; TRPC4 PAM: inactive; TRPC4 inh: inactive; TRPC6 act: inactive; TRPC6 inh: inactive

How did CCOc1cccc(OCCCNCCCOC)c1 do in these assays?
TRPC4 act: inactive; TRPC4 PAM: 11*; TRPC4 inh: inactive; TRPC6 act: inactive; TRPC6 inh: inactive

How did Cc1cccn2c(=O)c(/C=C(\C#N)C(=O)NC3CCS(=O)(=O)C3)c(N3CCC(C(N)=O)CC3)nc12 (configuration not stated) do in these assays?
TRPC4 act: inactive; TRPC4 PAM: inactive; TRPC4 inh: inactive; TRPC6 act: inactive; TRPC6 inh: inactive

Results for CCN(Cc1ccccc1)S(=O)(=O)c1ccc(C(=O)N(CCCN(C)C)c2nc3cc4c(cc3s2)OCO4)cc1 ?
TRPC4 act: 45*; TRPC4 PAM: inactive; TRPC4 inh: -6*; TRPC6 act: inactive; TRPC6 inh: inactive

How did COc1cc(OC)cc(C(=O)NCCCN2CCN(CCCNC(=O)c3cc(OC)cc(OC)c3)CC2)c1 do in these assays?
TRPC4 act: 119*; TRPC4 PAM: inactive; TRPC4 inh: inactive; TRPC6 act: inactive; TRPC6 inh: inactive

How did O=C(c1ccco1)N1CCN(C/C=C/c2ccccc2)CC1 do in these assays?
TRPC4 act: inactive; TRPC4 PAM: inactive; TRPC4 inh: -5*; TRPC6 act: inactive; TRPC6 inh: inactive

What do the screens show for `O=C(Nc1ccccc1Cl)c1sccc1-c1ccccc1`?
TRPC4 act: inactive; TRPC4 PAM: inactive; TRPC4 inh: inactive; TRPC6 act: inactive; TRPC6 inh: inactive

What do the screens show for `COc1ccc(Nc2nc(N3CCOCC3)nc(N3CCOCC3)n2)cc1Cl`?
TRPC4 act: inactive; TRPC4 PAM: inactive; TRPC4 inh: inactive; TRPC6 act: inactive; TRPC6 inh: inactive

What do the screens show for `Cc1cccc(OCCCCc2c(C)n[nH]c2C)c1C`?
TRPC4 act: inactive; TRPC4 PAM: inactive; TRPC4 inh: -8*; TRPC6 act: inactive; TRPC6 inh: inactive

Results for Cc1ccc(S(=O)(=O)N2CCOC2CNC(=O)C(=O)NCc2ccccn2)cc1 (configuration not stated) ?
TRPC4 act: inactive; TRPC4 PAM: inactive; TRPC4 inh: inactive; TRPC6 act: inactive; TRPC6 inh: inactive

How did O=C(O)c1cccc(S(=O)(=O)N2CCN(C(c3ccccc3)c3ccccc3)CC2)c1 do in these assays?
TRPC4 act: inactive; TRPC4 PAM: inactive; TRPC4 inh: -9*; TRPC6 act: inactive; TRPC6 inh: inactive

What do the screens show for `Cc1ccc(N(CC(=O)NCC2CCCO2)S(=O)(=O)c2ccccc2)c(C)c1` (configuration not stated)?
TRPC4 act: inactive; TRPC4 PAM: inactive; TRPC4 inh: inactive; TRPC6 act: inactive; TRPC6 inh: inactive

Results for CSCCC(NS(=O)(=O)c1ccc2c(c1)oc(=O)n2C)C(=O)NC1CCCCC1 (configuration not stated) ?
TRPC4 act: inactive; TRPC4 PAM: inactive; TRPC4 inh: inactive; TRPC6 act: inactive; TRPC6 inh: inactive

Results for CCn1c(=O)n(CCOC)c(=O)c2c3c(sc21)CCCC3 ?
TRPC4 act: inactive; TRPC4 PAM: inactive; TRPC4 inh: -6*; TRPC6 act: inactive; TRPC6 inh: inactive

What do the screens show for `O=C(NC1CCOC1)c1ccc(OC2CCN(CCc3ccccc3)CC2)cc1` (configuration not stated)?
TRPC4 act: inactive; TRPC4 PAM: inactive; TRPC4 inh: inactive; TRPC6 act: inactive; TRPC6 inh: inactive

How did Fc1ccccc1Cc1noc(CN(Cc2ccccn2)CC2CCCO2)n1 (configuration not stated) do in these assays?
TRPC4 act: inactive; TRPC4 PAM: inactive; TRPC4 inh: inactive; TRPC6 act: inactive; TRPC6 inh: inactive

Results for COc1ccc(C)cc1N(C(=O)c1ccccc1F)c1nc2ccccc2s1 ?
TRPC4 act: inactive; TRPC4 PAM: inactive; TRPC4 inh: -6*; TRPC6 act: inactive; TRPC6 inh: inactive

How did Cc1cccc(C(=O)NC(=S)NNC(=O)c2cccs2)c1 do in these assays?
TRPC4 act: 236*; TRPC4 PAM: inactive; TRPC4 inh: inactive; TRPC6 act: inactive; TRPC6 inh: inactive

What do the screens show for `COc1cccc(CNC(=O)CCC2CCCN(C(=O)c3cccnc3SC)C2)c1` (configuration not stated)?
TRPC4 act: inactive; TRPC4 PAM: inactive; TRPC4 inh: inactive; TRPC6 act: inactive; TRPC6 inh: inactive

What do the screens show for `C=CCNC(=O)C(=O)NCC1CCCN1S(=O)(=O)c1cccs1` (configuration not stated)?
TRPC4 act: inactive; TRPC4 PAM: 86*; TRPC4 inh: inactive; TRPC6 act: inactive; TRPC6 inh: inactive

How did CCCCN(C)C(=O)c1cn(C)c2ccc(S(=O)(=O)N(C)C)cc2c1=O do in these assays?
TRPC4 act: inactive; TRPC4 PAM: 14*; TRPC4 inh: inactive; TRPC6 act: inactive; TRPC6 inh: inactive

Results for CC(C)Cc1nc(N2CCN(C(=O)c3ccccc3)CC2)c(C#N)c2c1CCC2 ?
TRPC4 act: inactive; TRPC4 PAM: 13*; TRPC4 inh: inactive; TRPC6 act: inactive; TRPC6 inh: inactive

Results for COCCn1c(SCc2ccccc2F)nc2ccccc2c1=O ?
TRPC4 act: inactive; TRPC4 PAM: inactive; TRPC4 inh: -6*; TRPC6 act: inactive; TRPC6 inh: inactive

How did Clc1ccc(OCCn2ccnc2)c2ccccc12 do in these assays?
TRPC4 act: 53*; TRPC4 PAM: inactive; TRPC4 inh: inactive; TRPC6 act: inactive; TRPC6 inh: inactive
